Bioassay records from PubChem.
MrgX1 PAM: human MrgX1 positive allosteric modulation, primary screen | 0.63% of 310,000 active | MrgX1-HEK293, Fluo-4 calcium flux, FDSS; active compounds read high | B-score at 10 µM | AID 588675 | Q96LB2;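 active = plate-corrected calcium response at least 3 library SD above typical, normal starting fluorescence, not activating the receptor alone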;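 note: compound read alongside a low EC10 to EC30 dose of BAM8-22 agonist; peak minus trough fluorescence over baseline measured at the second addition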
Target sequence (Q96LB2 whole entry, looked up): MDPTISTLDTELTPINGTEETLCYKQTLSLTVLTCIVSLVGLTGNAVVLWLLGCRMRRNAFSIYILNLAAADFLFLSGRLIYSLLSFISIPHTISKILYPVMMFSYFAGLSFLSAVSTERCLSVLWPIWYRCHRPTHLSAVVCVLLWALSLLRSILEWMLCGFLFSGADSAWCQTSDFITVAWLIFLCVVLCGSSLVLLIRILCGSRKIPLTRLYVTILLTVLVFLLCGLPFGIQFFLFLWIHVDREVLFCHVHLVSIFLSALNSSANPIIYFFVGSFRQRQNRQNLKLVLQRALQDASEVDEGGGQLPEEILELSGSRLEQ
RGS4 inh: human RGS4 inhibition; HEK293 M3R/RGS4 inducible, Fluo-4 calcium flux; active compounds read high; triggered by carbachol at its EC20; B-score at 10 µM; 0.45% of 310,000 active; AID 463165;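 active = B-score, a plate-corrected calcium signal, over three deviations above library mean, with baseline fluorescence within five deviations of library mean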;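 note: RGS4 expression induced by doxycycline in cells with stable M3 receptor; B-score is computed from the integrated fluorescence ratio over baseline after carbachol; higher B-score means a larger calcium signal and so more RGS4 inhibition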
Target sequence (P49798 whole entry, looked up): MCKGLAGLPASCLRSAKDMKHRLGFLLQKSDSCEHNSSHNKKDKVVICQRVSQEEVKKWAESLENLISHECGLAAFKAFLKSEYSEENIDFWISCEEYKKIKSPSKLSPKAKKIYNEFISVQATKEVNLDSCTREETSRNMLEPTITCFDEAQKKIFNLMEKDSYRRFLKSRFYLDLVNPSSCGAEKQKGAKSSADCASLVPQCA
MrgX1 ag: human MrgX1 receptor agonism, primary screen; MrgX1-HEK293 cells, Fluo-4 calcium fluorescence, agonist mode; active compounds read high; B-score at 10 µM; AID 588627; 0.44% of 310,000 active; Q96LB2;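 active = calcium response B-score plate-corrected fluorescence ratio at least 3 library SD, with starting fluorescence B-score inside 5 SD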
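Material: HEK293 cells stably expressing human MrgX1 receptor | Quantity: 15,000 cells per well | Times: Cells plated overnight, dye loaded 0.5 h 37 °C, 0.5 h room temperature | Measured by: Kinetic Fluo-4 NW fluorescence of intracellular calcium | Control set: Positive and negative controls per plate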
MrgX1 antagonist: antagonists of human MrgX1 receptor; MRGX1-HEK293 calcium flux, Fluo-4, BAM8-22 antagonism; active compounds read low; Q96LB2; AID 588676; B-score at 10 µM; 1.3% of 310,000 active;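 active = calcium-response B-score plate-corrected more than 3 library SD below zero, starting fluorescence within 5 deviations, no agonist response on first addition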;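 note: peak minus trough fluorescence over baseline after final BAM8-22 challenge near maximal dose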
RGS4 pot: potentiators or activators of RGS4; HEK293 M3R/inducible RGS4, carbachol calcium flux Fluo4; active compounds read low; B-score at 10 µM; 0.92% of 310,000 active; AID 463111;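 active = B-score of the integrated calcium signal more than 4 SD below the library mean, with starting fluorescence not abnormally high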;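 note: negative B-score means reduced calcium response which marks RGS4 activation or potentiation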
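Assay system: HEK293 FlpIn-TREx cells, stable M3R, doxycycline-inducible RGS4 / Probe or stimulus: carbachol, ECmax concentration / Times: overnight RGS4 induction, 30 min dye load 37 °C, 20 min compound RT / Signal: kinetic calcium fluorescence imaging with Fluo4-AM dye, 2 µM / Measure: Agonist-evoked peak-minus-minimum fluorescence over baseline, integrated ratio, B score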
Of the large screens only hits and unclear results are named; the others gave an inactive call. This is a sample that favours compounds with a hit; in the whole collection about 3.5% have one here.

O=C(O)Cc1cn(Cc2cccc(Cl)c2)c2ccccc12	none
COc1ccc(N/N=C(/C(C)=O)N2CCCc3ccccc32)cc1	RGS4 pot -7.99
NC(=O)CC(NC(=O)c1cccc(Br)c1)c1ccc(NC2CCN(Cc3ccccc3)CC2)c([N+](=O)[O-])c1 (configuration not stated)	none
O=C1C(=O)N(Cc2ccco2)C(c2cccs2)/C1=C(\O)c1cccc([N+](=O)[O-])c1 (configuration not stated)	none
CSCc1ccc(C(=O)NC(C)c2ccc(-n3ccnc3)cc2)cc1 (configuration not stated)	none
CCOc1ccc(N2CC(=O)Nc3ccccc3NCC2=O)cc1	MrgX1 antagonist -5.92
COc1ccc(CN(N=O)C2CC(=O)N(c3ccc(OC)cc3)C2=O)cc1 (configuration not stated)	RGS4 pot -10
Cc1ccc(-c2csc(NC(=O)C3=NN(c4ccccc4)C(=O)CC3)n2)cc1	MrgX1 antagonist -4.8
Oc1ccccc1-c1nc(NCC2CCCO2)c2ccccc2n1 (configuration not stated)	RGS4 pot -8.45
Cc1cc(C(=O)N/N=C/C=C/c2ccc([N+](=O)[O-])cc2)n[nH]1	none
Cc1ccccc1N1CCN(CCC(=O)Nc2ccc(F)cc2)CC1	none
COc1ccccc1NC(=O)Nc1nc(CC(=O)N2CCN(c3ccccc3F)CC2)cs1	RGS4 pot -7.1
CC(C)(C)c1ccc(OCC(=O)NNC(=S)NC(=O)c2ccco2)c(Br)c1	RGS4 pot -10.4
O=C(O)C1C2C=CC(C2)C1C(=O)NCc1cccs1 (configuration not stated)	none
C=CCn1c(SCC(=O)Nc2ccc(OC)cc2)nc2c([nH]c3ccccc32)c1=O	none
COc1cc(/C=C2\SC(=S)N(CCC(=O)Nc3cccc(O)c3)C2=O)cc(OC)c1OC	MrgX1 antagonist -4.6, RGS4 pot -8.1
CCOc1ccc(S(=O)(=O)NC(=O)c2ccccc2)cc1	none
CC1(C)SC2c3ccccc3C(=O)N2[C@@H]1C(=O)O (some centres not stated)	none
CC(C)(C)c1ccc(/C=C/C(=O)N2CCN(c3ncccn3)CC2)cc1	MrgX1 antagonist -6.26
Cc1ccc(N=C2SC(C(=O)Nc3ccc(OC(F)(F)F)cc3)C(N)=C2C(=O)Nc2c(C)cc(C)cc2C)cc1 (configuration not stated)	MrgX1 PAM 10 (no result: RGS4 inh, RGS4 pot)
COc1ccc(/C=N/Nc2cc(C)nc3ccc(OC)cc23)c(OC)c1	RGS4 pot -7.7
CN(CC(=O)Nc1cccc(F)c1)C(=O)COc1cccc2c1OC(C)(C)C2	none
O=C(N/N=C/c1ccc(Cl)c([N+](=O)[O-])c1)c1cnccn1	MrgX1 antagonist -4.67
CCCCCCc1ccc(N2C[C@H](Cc3ccccc3)[C@@H](CC(=O)Nc3ccccc3)C2=O)cc1	none
O=c1cc(-c2ccc(Cl)cc2)oc(=O)[nH]1	none
OC1(c2cccs2)CN(c2ccc(Cl)cc2)C2=[N+]1CCCS2 (configuration not stated)	MrgX1 ag 28
O=C(NCCC1=CCCCC1)C(=O)NCC(c1ccco1)N1CCN(c2ccccc2F)CC1 (configuration not stated)	none
CCN=C1SC(C(=O)Nc2cccc(C)c2)CC(=O)N1CC (configuration not stated)	RGS4 pot -7.41
CCOc1ccc(N(CC(=O)NCCc2ccc(C)cc2)S(=O)(=O)c2c(C)noc2C)cc1	none
CCN(CC)CCOC(=O)C1(c2ccccc2)CCOCC1	RGS4 pot -7
O=C(NCC1CCCO1)c1ccc(NC(=O)c2cc(F)c(F)cc2Cl)cc1 (configuration not stated)	none
Cc1ccnc(N2C(=O)c3cccc4c([N+](=O)[O-])ccc(c34)C2=O)c1	MrgX1 antagonist -5.17
O=C(Nc1cccc(F)c1)/C(=C\c1cccnc1)NC(=O)c1cccs1	MrgX1 antagonist -5.53
COc1ccc(C2=NOC(Cn3nc(C(=O)NCC4CC4)cc3-c3ccccc3)C2)cc1 (configuration not stated)	MrgX1 PAM 7.89
Cc1ccc(C(C)C)c(OCCN(C)C)c1	RGS4 pot -7.08
Cc1nc(SCC(=O)NCc2ccco2)c2c(C)c(C)sc2n1	none
CC(=O)Nc1ccc(-n2c(=O)c3ccccc3c3ccccc3c2=O)cc1	none
N#Cc1ccc(NC(=O)CSc2cn[nH]n2)cc1	none
CCOc1cc(/C=C2\C(=N)N3N=C(CC)SC3=NC2=O)ccc1OCCOc1ccc(NC(C)=O)cc1	none
CC(=O)Nc1cc(C)c(S(C)(=O)=O)c(C)c1	none
CCOC(=O)c1c(CSC(=N)N)n(-c2ccc(C)cc2)c2cc(Br)c(OC(C)=O)cc12	MrgX1 antagonist -7.6
O=[N+]([O-])c1ccc(N/N=C\c2cccn2-c2ccccc2)nc1	MrgX1 PAM 8
CC(C)n1cc(CN2CCC(C(=O)Nc3ccc(Oc4ccccc4F)cc3)CC2)cn1	none
CC1(C)COCN1S(=O)(=O)c1ccc(C(=O)Nc2nnc(-c3ccc(Cl)s3)o2)cc1	MrgX1 ag 80.3
Cc1nc(N)c2c(Cc3cccc4ccccc34)nn(C(C)(C)C)c2n1	none
NC(=O)c1sc(=S)n2c1[nH]c(=O)c1sccc12	MrgX1 PAM 16.5
CCOC(=O)Cc1csc(NC(=O)/C=C/c2ccc(Cl)cc2)n1	none
CC(C)NC(=O)c1ccc2c(=O)n(C3CCCC3)c(=S)[nH]c2c1	none
Cc1nc(C)c(-c2csc(Nc3cccc(O)c3)n2)s1	none
COc1cc(/C=C2\C(=N)N3N=C(S(C)(=O)=O)SC3=NC2=O)ccc1OC(=O)c1cccs1	MrgX1 PAM 8.2
COc1cc(/C=C2/C(=N)N3C(=NC2=O)SN=C3S(C)(=O)=O)ccc1OS(=O)(=O)c1ccccc1	MrgX1 PAM 28
COc1ccc2c(C)cc(SCC(=O)N3CCOCC3)nc2c1	none
Cc1ccc(S(=O)(=O)CC#CCOC(=O)c2ccc([N+](=O)[O-])cc2)cc1	MrgX1 ag 43.3
CC(C)C(C(=O)O)N1C(=O)/C(=C/c2cccn2C)SC1=S (configuration not stated)	none (no result: RGS4 inh, RGS4 pot)
Cc1ccc(S(=O)(=O)NNC(=O)c2cccc(O)c2)cc1	MrgX1 antagonist -6.53
CC(C)CN1CCN(Cc2nc3ccccc3s2)CC1CCO (configuration not stated)	none
COc1ccc(N2CCN(S(=O)(=O)CCNC(=O)c3cc(=O)c4ccccc4o3)CC2)cc1	none
CC(C)=CC(=O)N1CCCC(N2CCN(c3ccc(F)cc3)CC2)C1 (configuration not stated)	none
CCN1CCN(C(=O)CCNC(=O)Cn2cnc3ccccc3c2=O)CC1	none
